A selection: hits, their analogues and other compounds. The true share with any hit is near 3.7%.
KCNQ1 act: potentiators or activators of KCNQ1 channel, primary screen, cell-based, thallium flux, high-throughput; AID 2648, 2010; Potassium voltage-gated channel subfamily KQT member 1 (Homo sapiens), P51787; CHO-K1 KCNQ1, thallium flux FluxOR fluorescence; stronger effect = higher value; B-score at 10 µM; 310,000 compounds, 0.35% hits;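 active = fluorescence ratio B-score, a plate-corrected score, at least three library SD, with initial intensity B-score within 5 SD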
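Schedule – 37 °C overnight plating, 90-min dark dye load, 20-min compound pretreatment · System – stable KCNQ1 CHO-K1 line · Probe or stimulus – thallium- and potassium-containing depolarizing buffer · Measured by – kinetic FluxOR fluorescence, 10 s baseline plus 110 s post-stimulus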
hERG rescue: hERG rescue from dofetilide block, primary screen, cell-based, CHO-hERG, FluxOR thallium flux, dofetilide IC70; Voltage-gated inwardly rectifying potassium channel KCNH2 (Homo sapiens), Q12809; dofetilide IC70 present; activation (rescue from dofetilide block), less the hit threshold, % at 10 µM; 310,000 compounds, 0.51% hits;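 active = activation above the mean of controls blocked by dofetilide plus 5 SD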;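 also: thallium influx through hERG after potassium depolarization seen as dye fluorescence rise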
KCNQ1 inh: inhibitors of human KCNQ1 channel, primary screen, cell-based, thallium flux, high-throughput; Potassium voltage-gated channel subfamily KQT member 1 (Homo sapiens), P51787; CHO-K1 KCNQ1, FluxOR thallium flux fluorescence; stronger effect = higher value; B-score at 10 µM; 310,000 compounds, 1.3% hits; AID 2642, 2010;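 active = compounds whose thallium flux B-score, printed positive for inhibition, exceeds three library SD while starting fluorescence stays within three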;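 also: channel opened by potassium depolarization with thallium stimulus after 20 min compound exposure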
KCNK3 block: human KCNK3 channel inhibitors, primary screen, CHO cells, FluxOR thallium flux, B-score; Potassium channel subfamily K member 3 (Homo sapiens), O14649; FluxOR fluorescence; stronger effect = lower value; B-score at 10 µM; 340,000 compounds, 0.84% hits;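 active = B-score under library mean minus 4 SD, starting fluorescence ratio at most library mean plus 5 SD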;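 also: more negative B-score means stronger inhibition of thallium flux through KCNK3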
KCNK9 block: KCNK9 potassium channel inhibitors, primary screen, HEK293 cells, thallium flux. 310,000 compounds, 1.2% hits. Potassium channel subfamily K member 9 (Homo sapiens), Q9NPC2. FluxOR thallium flux fluorescence; stronger effect = lower value. B-score at 10 µM;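 active = ratio B-score over 3 SD below the library mean, with starting fluorescence within 5 SD of its mean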;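 also: negative B-score means less thallium flux so channel inhibition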
Kir21 block: inhibitors of mouse Kir2.1 inward-rectifier potassium channel | Inward rectifier potassium channel 2 (Mus musculus), P35561 | B-score at 10 µM | HEK293-Kir2.1, FluxOR thallium flux fluorescence; stronger effect = lower value | 310,000 compounds, 0.85% hits;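 active = fluorescence ratio B-score at or below minus 3 SD of library scores, with starting-brightness B-score within 2 SD, cut at about -4.2 in these data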;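 also: channel flux triggered by added potassium and thallium sulfate stimulus; B-score of peak minus minimum fluorescence over baseline after thallium stimulus; more negative B-score means stronger Kir2.1 block with less thallium influx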
* marks the source's active call; other numbers are inactive results; i = inactive; . = no result given.

SMILES	KCNQ1 act	hERG rescue	KCNQ1 inh	KCNK3 block	KCNK9 block	Kir21 block
Cc1ccc(SCCNC(=O)c2ccc(C)c(S(=O)(=O)Nc3cccc(C)c3)c2)cc1	i	-3	i	-11*	i	0.92
COc1cccc(OCC(=O)Nc2cc(Cl)ccc2Oc2ccccc2)c1	i	-8	i	i	i	-1.4
CCN(CC)CCCNc1nc2cc(OC)c(OC)cc2c2nc(-c3ccccc3)nn12	i	-7	i	i	i	-0.85
COc1ccc(N=C2O/C(=C/c3sc(=S)n(CC4CCCO4)c3O)N=C2C#N)cc1 (stereo unspecified)	i	-17	10*	i	i	-0.39
Cc1ccc2nc(N(CCCN(C)C)C(=O)CCc3ccccc3)sc2c1	i	-22	i	i	i	-5.6*
C=C1c2nc3ccccc3n2C=C(c2ccc(C)cc2)N1c1ccccc1	.	.	.	i	.	.
O=C1CCc2cc(S(=O)(=O)NCc3ccc(F)cc3)cc3c2N1CCC3	i	-19	i	i	i	-3.1
CC(C)Oc1ccc(S(=O)(=O)N2CCOCC2)cc1NC(=O)CN1C(=O)NC2(CCCC2)C1=O	i	-8	i	i	i	0.56
N=c1n(CCO)c2ccccc2n1CCOc1ccc(Cl)cc1Cl	i	-8	i	i	i	-4.4*
COc1ccc(CN2CCNC(=O)C2CC(=O)N2CCCN(C(C)=O)CC2)cc1OC (stereo unspecified)	i	-9	i	i	i	1
CCc1cc(OCCCCNCc2ccccc2)ccc1Cl	i	-20	i	i	i	-11*
COc1cc(/C=C2/C(=O)NN(c3ccccc3)C2=O)cc(Br)c1O	i	6.8*	i	i	i	0.2
Cc1cc(N)ccc1N1CCCC1	i	-8	7*	i	i	1.1
C=CCn1c(SCN2C(=O)c3ccccc3C2=O)nc2ccc(Cl)cc2c1=O	9*	3	i	i	i	-1.8
COCC(C)n1c(C)cc(C(=O)COC(=O)c2cccn2C)c1C (stereo unspecified)	.	.	.	i	.	.
Cc1ccc(C2=NN(C(=O)c3ccco3)C(O)(C(F)(F)F)C2)cc1 (stereo unspecified)	i	-5	i	i	i	-4.6*
CN(/N=C/c1cc(Br)cc(Br)c1O)c1cccc(C(F)(F)F)n1	i	-8	i	i	-7.1*	-1.6
O=C(NCCCN1CCOCC1)c1cn(-c2ccccc2)nc1-c1cccs1	i	-11	i	i	i	-4.5*
COc1ccccc1CNC(c1ccccc1)c1ccccc1	i	-13	i	i	i	-2.8
COc1cccc(OCC(=O)NNC(=O)C(=O)Nc2ccc(OC)cc2OC)c1	11*	23*	i	i	i	0.56
CN(c1ccc(O)cc1)S(=O)(=O)c1ccc2ccccc2c1	i	-12	i	i	i	-5.9*
CCCN(CCC)C(=O)CCS(=O)(=O)c1cccc2nsnc12	i	-2	i	i	i	-4.5*
Cc1ccc(-n2c(SC3CCOC3=O)nc3ccccc3c2=O)cc1 (stereo unspecified)	i	-7	i	.	i	-2.5
CC(=O)c1ccc(S(=O)(=O)N2CCCc3ccccc32)cc1	i	-3	i	i	i	-3.1
O=c1c2cc(Br)ccc2nc(-c2ccc(Cl)cc2)n1O	104*	35*	i	i	i	-1.7
SMILES	KCNQ1 act	hERG rescue	KCNQ1 inh	KCNK3 block	KCNK9 block	Kir21 block
CN1OC[C@@H]2CN(C(=O)CCc3ccccc3)[C@H](c3cccc(-c4ccccc4)c3)C[C@@H]21	.	.	.	i	.	.
CN(C)CCNC(=O)/C(=C/c1ccc(-c2cccc(Cl)c2)o1)NC(=O)c1ccccc1	i	-19	i	i	i	-4.6*
CC1CCN(CCCCOc2ccc(C(=O)c3ccccc3)cc2)CC1	i	-5	i	i	i	-5.5*
COc1ccc(NC(=O)Cc2nnc(SCC(=O)c3ccccc3)n2C)cc1	i	-6	i	i	i	0.47
Cc1ccccc1C(=O)Nc1ccc(-c2nc3ccc(C(=O)c4ccccc4)cc3[nH]2)cc1	i	-24	6*	i	i	-0.51
CCc1nnc(NC(=O)CSc2nnc(C)c(=O)n2N)s1	i	-7	i	i	i	-1.8
CSc1nnc2n(C)c3c(c(=O)n12)C1(CCCC1)Cc1ccccc1-3	i	-20	i	i	-7.2*	-1.5
CCCn1c(N)c(C(=O)CSc2nc3ccccc3s2)c(=O)[nH]c1=O	i	5.4*	i	i	i	1.1
CCOC(=O)c1[nH]c(C)c(C(=O)N2CCN(c3ccc(OC)cc3)CC2)c1C	i	-6	i	i	i	-0.71
O=S(=O)(/N=C(\Sc1ccc(Cl)cc1)c1ccccc1)c1ccccc1	i	-23	i	i	i	-2.1
CCN(CC)S(=O)(=O)c1ccc(Cl)c(NC(=O)COC(=O)c2nc3nc(C)cc(C)n3n2)c1	.	.	.	i	.	.
Oc1ccc(CN2CCN(Cc3ccccc3)CC2)c2cccnc12	i	-10	i	i	i	-3.8
COCCCn1c(=O)c2ccccc2n(Cc2ccc(C)cc2)c1=O	i	-9	i	i	-7.7*	-0.82
CCOc1ccc(/C=C2\CCCc3c2nc2ccccc2c3C(=O)O)cc1OC	i	-52	19*	i	i	-17
COc1cccc(CN(C)C(=O)c2cccc(OCc3ccccc3)c2)c1	i	-8	i	i	i	-2
COc1ccc(NS(=O)(=O)c2cccc(C(=O)N/N=C/c3ccc(O)cc3)c2)cc1	i	-7	i	i	i	-0.27
